According to publication PMC11329366 (Clinical and Translational Science, 2024):

Columns and labels:
human CYP11B2 (hCYP11B2) = target: T1, human CYP11B2 (hCYP11B2) (Homo sapiens, UniProt P19099); experiment: Assay of hCYP11B2 inhibition; type: biochemical; details: from inhibition constants
T1 sequence (P19099 25-503): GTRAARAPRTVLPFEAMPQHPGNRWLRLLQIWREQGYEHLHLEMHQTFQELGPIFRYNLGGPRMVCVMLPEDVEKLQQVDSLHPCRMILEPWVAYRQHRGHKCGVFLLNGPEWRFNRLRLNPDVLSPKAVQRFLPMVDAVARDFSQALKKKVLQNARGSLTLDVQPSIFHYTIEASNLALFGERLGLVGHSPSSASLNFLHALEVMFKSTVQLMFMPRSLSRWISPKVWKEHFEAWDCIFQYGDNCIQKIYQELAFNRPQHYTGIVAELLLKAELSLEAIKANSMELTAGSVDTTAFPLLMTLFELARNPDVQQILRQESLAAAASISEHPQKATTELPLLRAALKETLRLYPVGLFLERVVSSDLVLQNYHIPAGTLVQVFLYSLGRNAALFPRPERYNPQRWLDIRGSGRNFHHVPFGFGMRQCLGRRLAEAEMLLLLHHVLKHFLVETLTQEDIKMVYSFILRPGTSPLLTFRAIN
In short: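 Enzyme source: mitochondrial fraction of V79 cells stably expressing human CYP11B2 or human CYP11B1. Substrates were 11-DOC (converted to aldosterone, CYP11B2) and 11-deoxycortisol (converted to cortisol, CYP11B1). Inhibition constants came from product-generation rates with the free base. A dual CYP11B1/CYP11B2 reference inhibitor served as positive control.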

[1] = Phase I first-in-human study: plasma and urine pharmacokinetics; type: in vivo
In short: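 Healthy participants received an oral capsule. SAD: 5–800 mg fasted. MAD: 40, 120 or 360 mg once daily Days 1–7, fed. Females, or males ≥65 y, got a single 100 mg fasted dose, referenced to part 1. Plasma (all parts) and urine (MAD) were analysed non-compartmentally, BLQ=0, linear trapezoidal AUC. Dose proportionality used a power model (slope 95% CI); sex/age used geometric mean ratios (90% CI); fed-vs-fasted was compared informally.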

[2] = Phase I first-in-human study: safety and tolerability; type: in vivo
In short: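 Randomized, double-blind, placebo-controlled. SAD cohorts had 6 active/2 placebo, with two sentinels dosed ≥24 h before the rest. MAD cohorts had 9 active/3 placebo, dosed daily Days 1–7. Safety data were reviewed before each next cohort. Monitoring covered TEAEs, treatment-related TEAEs, vital signs, 12-lead ECGs, clinical laboratory tests and physical examinations.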

plasma aldosterone = experiment: Phase I pharmacodynamics: plasma aldosterone concentration; type: in vivo, human
In short: (§1)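 Plasma aldosterone and serum cortisol were followed after single fasted doses and after daily fed dosing. PAC AUC0–24 and cortisol AUC0–72 were derived non-compartmentally. Log AUC was modelled by dose group (pooled placebo), with Day ‑1 log AUC0–24 as covariate. Log change from time-matched Day ‑1 values over 0–24 h used a linear mixed model with unstructured covariance.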

serum cortisol = experiment: Phase I pharmacodynamics: serum cortisol, incl. ACTH challenge; type: in vivo, human
In short: as §1

plasma renin activity = experiment: Phase I pharmacodynamics: plasma renin activity; type: in vivo, human; details: MAD 40 to 360 mg once daily
serum 11-DOC = experiment: Phase I pharmacodynamics: serum 11-DOC; type: in vivo, human; details: MAD 40 to 360 mg once daily
serum potassium = experiment: Phase I: serum potassium; type: in vivo, human
In short: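 Serum potassium was tracked during 7 days of once-daily 40, 120 or 360 mg dosing (fed) and the following washout. The stopping criterion was 6.0 mmol/L potassium.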

[3] = tested on: urinary log10 (10 × Na+/K+) ratio; experiment: Phase I pharmacodynamics: urine sodium and urinary log10; type: in vivo, human
In short: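 Urine was collected in intervals, and the amounts of sodium and potassium excreted per interval were measured. The urinary log10(10 × Na⁺/K⁺) ratio was calculated per interval after single doses and through 7 days of once-daily 40–360 mg dosing plus washout.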

plasma 11-deoxycortisol = experiment: Phase I pharmacodynamics: plasma 11-deoxycortisol; type: in vivo, human; details: MAD, non-ACTH challenge conditions
[4] = MAD Day 6, all multiple-dose levels

## CC(=O)N[C@H]1CC[C@H](NC(=O)CN2CCN(c3nncc(-c4ccc(C)cc4)n3)CC2)CC1 [lorundrostat, Lorundrostat]
Human CYP11B2 (hCYP11B2)
  selectivity for CYP11B2 over CYP11B1: 374 fold
[1]; MAD Day 7, 95% CI, 1.060–1.234
  estimate of the slope for AUC0–24 versus dose (power model): 1.147
[1]; MAD once-daily dosing
  steady state achieved by: ~5 days
[1]; SAD 5–800 mg
  estimate of the slope (95% CI) for C max versus dose (power model): 1.104 (1.043–1.164)
  interindividual variability of exposure parameters (C max and AUC0–∞): < 20%
[1]; first cohort of part 2 (fed) vs part 1 (fasted), exploratory
  effect of fed state on the PK profile: did not appear to be affected
[1]; human, plasma, oral, 5 mg, t 1/2, SAD 5 mg single dose, fasted, mean (SD)
  half-life: 8.3 h
[1]; human, plasma, oral, 10 mg, t 1/2, SAD 10 mg single dose, fasted, mean (SD)
  half-life: 7.9 h
[1]; human, plasma, oral, 40 mg, t 1/2, MAD 40 mg once daily, fed, Day 1, mean (SD)
  half-life: 5.3 h
[1]; human, plasma, oral, 50 mg, t 1/2, SAD 50 mg single dose, fasted, mean (SD)
  half-life: 9.1 h
[1]; human, plasma, oral, 120 mg, t 1/2, MAD 120 mg once daily, fed, Day 1, mean (SD)
  half-life: 4.4 h
[1]; human, plasma, oral, 200 mg, t 1/2, SAD 200 mg single dose, fasted, mean (SD)
  half-life: 9.9 h
[1]; human, plasma, oral, 360 mg, T max, MAD 360 mg once daily, fed, Day 1, median (minimum, maximum)
  Tmax: 3 h
[1]; human, plasma, oral, 360 mg, t 1/2, MAD 360 mg once daily, fed, Day 1, mean (SD)
  half-life: 4.4 h
[1]; human, plasma, oral, 360 mg, t 1/2, MAD 360 mg once daily, fed, Day 7, mean (SD)
  half-life: 9.2 h
[1]; human, plasma, oral, 400 mg, t 1/2, SAD 400 mg single dose, fasted, mean (SD)
  half-life: 9.7 h
[1]; human, plasma, oral, 800 mg, t 1/2, SAD 800 mg single dose, fasted, mean (SD)
  half-life: 10.5 h
[1]; human, plasma, oral, mean t 1/2, MAD Day 7, range over dose groups
  half-life: 9.1 to 11.9 h
[1]; human, plasma, oral, t 1/2, single- and multiple-dose administration
  half-life: 10 to 12 h
[1]; single 100 mg dose, part 3 vs part 1
  difference in exposure between females and males: no statistically significant difference
[1]; single 100 mg dose, part 4 vs part 1
  difference in exposure between older adult and younger adult participants: no statistically significant difference
[2]; across all cohorts, nine lorundrostat-treated participants, placebo one (3.4%)
  incidence of dizziness (of mild intensity): 10.3%
[2]; all lorundrostat-treated participants (41/87), placebo 18/29 [62%]
  overall incidence of TEAEs: 47%
[2]; all parts
  findings in clinical laboratory, vital signs, ECGs, or physical examination: no clinically significant findings
  serious TEAEs: no serious TEAEs
[2]; all parts, single up to 800 mg, once daily up to 360 mg for 7 days
  tolerability: well tolerated
Plasma aldosterone; [4]
  ACTH-stimulated aldosterone response compared with placebo: completely blunted
Plasma aldosterone; SAD, at 4 h and 8 h post-dose
  maximum decrease of PAC compared with placebo: ~ 80%
Plasma aldosterone; multiple once-daily 120-mg doses
  time for plasma aldosterone to return to baseline: ≤ 16 h
Plasma aldosterone; single 400- to 800-mg doses
  reduction of PAC (AUC0–24): up to 70%
Plasma aldosterone; single doses 5–50 mg, post-dose
  time for PAC to return to values near baseline: ≤ 24 h
Plasma aldosterone; single doses 100–800 mg
  duration of the reduction of PAC: sustained until 24 h post‐dose
Serum cortisol; [4]
  ACTH-stimulated cortisol response: no effect
Serum cortisol; MAD, non-ACTH challenge conditions
  change from baseline of serum cortisol concentrations: no relevant changes from baseline
Serum cortisol; single doses 10 to 800 mg
  effect on cortisol (AUC0–72): without effecting cortisol
Plasma renin activity
  plasma renin activity compared with placebo: increased
Serum 11-DOC
  serum 11-DOC compared with placebo: increased
Serum potassium; MAD 40 mg, Day 8
  maximum mean increase of serum potassium: 0.44 mmol/L
Serum potassium; MAD 120 mg, Day 7
  maximum mean increase of serum potassium: 0.6 mmol/L
Serum potassium; MAD part 2
  subjects reaching the stopping criterion for potassium of 6.0 mmol/L: None
[3]; MAD Day 1, all dose levels
  urine sodium and urinary log10 (10 × Na+/K+) ratio: initially increased
[3]; MAD Day 7, end of the dosing period
  urine sodium and urinary log10 (10 × Na+/K+) ratio: returned to baseline levels
[3]; MAD, Day 7 to Day 9 (after last dose)
  urinary log10 (10 × Na+/K+) ratio: clear reductions
[3]; SAD, all dose levels
  urine sodium and urinary log10 (10 × Na+/K+) ratio: increased
Plasma 11-deoxycortisol
  change from baseline of plasma 11-deoxycortisol concentrations: no relevant changes from baseline
